These results are taken from ChEMBL document CHEMBL1148512, “Fluorophor-labeled spermidine derivatives as fluorescent markers in optical tumor imaging” (Bioorg Med Chem Lett, 2006).

Active and inactive are the calls of the source. No cut-off for these calls is given here.

Data set [1] has as its system MH3924A. The experiment in a line: Cellular uptake in rat MH3924A cells. The data set is classed as ADME, cell-based. The procedure, abridged: (§1)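 Cultured tumour cells grown on coverslips, incubated with 50 µM dye conjugate for 1, 4 and 24 h, then imaged by confocal laser scanning microscopy. Parallel incubations were run with benzyl viologen, a polyamine uptake inhibitor. B16 cells were also co-cultured with 3T3YMT-MP non-tumour cells, which express yellow fluorescent protein in mitochondria. Unlabelled cells served as reference.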

Data set [2] has as its system B16. The experiment in a line: Increase in fluorescence in mouse B16 cells after 24 hrs relative to control. The data set is classed as functional, cell-based. The procedure, abridged: (§2)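 Quantitative uptake assay: tumour cells incubated with dye for 24 h. Cell-associated fluorescence is expressed as percent increase over unlabelled tumour cells.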
Data set [3] relates to MH3924A. Kind of data set: Increase in fluorescence in rat MH3924A cells after 24 hrs relative to control. The data set is classed as functional, cell-based. The procedure, abridged:
as §2

Data set [4] concerns MH3924A. The experiment in a line: Cellular uptake in rat MH3924A cells xenografted in nude Balc C nu/nu mouse by fluorescence imaging. The format is ADME, cell-based. Particulars: in vivo. The procedure, abridged: (§3)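 Male Balb/c nu/nu nude mice (about 20 g) carrying subcutaneous MH3924A rat hepatoma (3–8 mm diameter). Dye given as an iv bolus via lateral tail vein, 500 lmol/kg; PBS-injected controls. Under ip ketamine/xylazine (1 mL/kg), open surgery with chest or abdominal incision. Cooled CCD imaging at 10 min, 1 h and 4 h, 60 s exposure, about 5 cm distance. Photon counts summed per equal-size region of interest (11.6 mm2) over 1 min.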

The species entered for data set [5] is Mus musculus. The experiment in a line: Distribution in bladder of MH3924A hepatoma bearing nude Balc C nu/nu mouse by fluorescence imaging. The format is ADME, organism-based, Urinary bladder. The conditions noted are these: in vivo. The procedure, abridged:
as §3

For data set [6], the species on record is Mus musculus. Kind of data set: Distribution in muscle of MH3924A hepatoma bearing nude Balc C nu/nu mouse by fluorescence imaging. The data set is classed as ADME, organism-based, Muscle tissue. The conditions noted are these: in vivo. The procedure, abridged: as §3
Data set [7] is filed under the species Mus musculus. The experiment in a line: Distribution in lung of MH3924A hepatoma bearing nude Balc C nu/nu mouse by fluorescence imaging. The format is ADME, organism-based. Particulars: in vivo. The procedure, abridged:
as §3

Data set [8] has as its system B16. The experiment in a line: Cellular uptake in mouse B16 cells. The data set is classed as ADME, cell-based. The procedure, abridged: as §1
In data set [9] the test system is B16. Kind of data set: Cytotoxicity against mouse B16 cells assessed as inhibition of colony formation at 25 uM after 4 hrs. The data set is classed as functional, cell-based. The procedure, abridged: (§4)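 Colony forming assay in MH3924A and B16 cells. Cells were exposed to dye for 4 h (1–250 µM tested across dyes) and colonies were scored 8 days later. Colony formation is expressed as percent of untreated controls.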

The subject of data set [10] is MH3924A. Kind of data set: Cytotoxicity against rat MH3924A cells assessed as inhibition of colony formation at 25 uM after 4 hrs. The format is functional, cell-based. The procedure, abridged: as §4

Regarding `CNc1ccccc1C(=O)NCCCCNCCCN`, the Drug uptake entry in the data set on MH3924A [1] was “Active”; with B16 [2] it was 19%; in the data set on MH3924A [3], 16%; in the data set with MH3924A [4], “Active”; in the data set listed under Mus musculus [5], “Active”; in the data set filed under Mus musculus [6], “Not Active”. Also, in the data set listed under Mus musculus [7], the Drug uptake entry is listed as “Not Active”.

Regarding `Cc1cc2cc3cc(C)c(NC(=O)CC(N)C(=O)NCCCCNCCCN)cc3nc2cc1N` (stereo not drawn) [ASPARTYL(ACRIDINE YELLOW G)SPERMIDINE], the Drug uptake result with B16 [8] and in the data set on MH3924A [1] was “Active” throughout. Further, the outcome in the data set with B16 [9] and with MH3924A [10] was Active.

As to `NCCCNCCCCNC(=O)C[C@H](NC(=O)c1ccc(-c2c3ccc(=O)cc-3oc3cc(O)ccc23)c(C(=O)O)c1)C(=O)NCC(=O)NCC(N)=O`, the Drug uptake result in the data set on B16 [8] and with MH3924A [1] was “Not Active” in each case.
